Most compounds without a hit are left out; they make up all but 7.6% or so of the library.
M1 agonist: agonists of M1 muscarinic receptor; 64,000 compounds, 3% hits; AID 626; B-score at 10 µM; CHO-M1 cells, Fluo-4 calcium fluorescence, agonist mode; hits give high values;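 active = fluorescence rise, raw or as B-score row- and column-corrected plate score, outside the 99.7% band of its plate's samples, either direction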
Jurkat tox 60K: cytotoxicity toward Jurkat cells | Jurkat E6.1 viability, ATP luminescence, 48 h | inhibition, % at 4 µM | 56,000 compounds, 1.2% hits;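 active = inhibition above the mean inhibition of all tested compounds plus 3 SD, cut at about 28% in these data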
D1 mod: allosterically modulates the human D1 dopamine receptor; P21728; HEK293 D1, CRE-luciferase, dopamine EC30 potentiation; actives deviate in either direction; B-score at 10 µM; 58,000 compounds, 5.9% hits; AID 641;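 active = luminescence count or its row- and column-corrected plate score outside the 99.7% band of the plate's sample wells, on either side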
Target sequence (P21728 whole entry, looked up): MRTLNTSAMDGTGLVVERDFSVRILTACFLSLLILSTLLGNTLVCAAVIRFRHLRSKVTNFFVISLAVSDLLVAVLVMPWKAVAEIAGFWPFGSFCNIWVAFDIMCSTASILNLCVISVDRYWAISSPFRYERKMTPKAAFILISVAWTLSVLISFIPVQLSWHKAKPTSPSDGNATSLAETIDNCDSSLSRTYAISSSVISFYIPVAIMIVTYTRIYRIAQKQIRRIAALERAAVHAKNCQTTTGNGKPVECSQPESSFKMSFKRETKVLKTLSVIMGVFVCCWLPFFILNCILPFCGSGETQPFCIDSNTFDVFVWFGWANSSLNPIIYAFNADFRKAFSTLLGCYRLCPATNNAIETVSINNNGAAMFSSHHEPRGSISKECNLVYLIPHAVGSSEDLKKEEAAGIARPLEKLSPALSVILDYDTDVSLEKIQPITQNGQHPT
HEK293 NFkB inh: inhibitors of the PMA/ionomycin-induced NF-kB reporter in HEK293 cells | HEK-293 NF-kB luciferase reporter, luminescence | inhibition, % at 3 µM | 62,000 compounds, 0.21% hits | AID 465;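 active = inhibition above the mean of all tested compounds plus 3 SD, cut at about 40% in these data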;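 note: 0% = stimulated DMSO wells and 100% = 10 µM reference inhibitor 5653914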
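Reagent: PMA plus ionomycin mix as NF-kB-activating stimulus. Assay system: NF-kB luciferase reporter HEK-293 cells. Technique: luminescence from luciferase substrate reagent. Incubation: 1 h compound pre-incubation, 16 h PMA/ionomycin at 37 °C. Benchmarks: DMSO only as uninhibited control, 10 µM reference inhibitor as full inhibition. Repeats: tested once.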
hDAT+cocaine: human DAT dopamine uptake with cocaine, either direction; 110,000 compounds, 1.3% hits; Q01959; LLC-PK1 hDAT cells, [14C]-dopamine uptake with cocaine IC80; actives deviate in either direction; B-score at 10 µM;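 active = Z score or B-score, a plate-position-corrected score, falls beyond the plate's 99.7% confidence bounds, in either direction; inactive = both scores lie inside the 99.7% bounds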;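 note: scored against the spread of the other compound wells on the same plate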
M1 antag: M1 muscarinic receptor (rat) antagonism; B-score at 10 µM; CHO-M1 cells, Fluo-4 calcium, ACh EC80 antagonist mode; hits give low values; 64,000 compounds, 3.4% hits; P08482;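 active = calcium fluorescence response, raw or row-and-column corrected B-score, differing from the plate sample mean either way at a set confidence level, mostly lower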
D1 PAM confirm: D1 receptor (human) allosteric modulation, confirmed; shares compounds with D1 mod; HEK293 D1 CRE-luciferase, dopamine EC30 potentiation; hits give high values; luminescence at 10 µM; 2,200 compounds, 88% hits; AID 642;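 active = luminescence in either of two replicates above the same-plate mean plus 3 SD of the low-dose dopamine control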
D1 ag no DA: activates D1 CRE-luciferase signal without dopamine present; shares compounds with D1 mod; HEK293 D1 CRE-luciferase, luminescence, no dopamine; hits give high values; luminescence at 10 µM; 1,900 compounds, 0.8% hits; in the data active = luminescence above about 3900
Isoprot counter: counter-screen for D1 modulators: isoproterenol response in HEK293 cells. AID 647. 2,200 compounds, 63% hits. HEK293 D1 CRE-luciferase, isoproterenol EC30 counter-screen. shares compounds with D1 mod. calls only at 10 µM;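 active = luminescence in either replicate above plate mean of wells with a partly effective reference agonist dose plus 3 SD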;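 note: isoproterenol raises cAMP through native beta-adrenoceptor Gs so signal bypasses D1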
Active calls of the source: *; i = inactive; . = not tested or not shown; + = active, no number.

SMILES	M1 agonist	Jurkat tox 60K	D1 mod	HEK293 NFkB inh	hDAT+cocaine	M1 antag	D1 PAM confirm	D1 ag no DA	Isoprot counter
CC(C)(C)C1CCc2onc(C(=O)Nc3cccc(O)c3)c2C1 (stereo not drawn)	.	.	.	.	-0.15	.	.	.	.
Nc1ccc(SC(F)(F)F)cc1C(=O)c1ccccc1	0.51	-4	14*	5	.	-0.21	13336*	1612	+
O=C1OCCC1Sc1ncnc2sc3c(c12)CCC3 (stereo not drawn)	-0.35	-4	5.2*	17	-0.68	0.21	7272*	1564	i
Cc1cc(Nc2ccc(F)c(Cl)c2)n2ncnc2n1	0.016	-1	4.3*	23	-0.34	0.47	8188*	1652	+
CC(=O)Nc1cc2c(cc1C(=O)c1ccc(C)cc1)OCCO2	0.81	-5	6.2*	-4	-0.36	0.3	15264*	1428	+
Oc1c(C(c2cccc(F)c2)N2CCN(Cc3ccccc3)CC2)sc2ncnn12 (stereo not drawn)	-1.7	-6	0.78	-11	0.053	0.043	.	.	.
Cn1c(=O)[nH]c(=O)c2c1nc(Br)n2CCCSc1nc2ccccc2o1	0.81	15	6.7*	12	-0.74	-0.58	10016*	1580	+
Brc1ccc(-c2nnc3n2-c2ccccc2CC3)cc1	-0.21	-6	3.9*	1	0.58	-0.88	13056*	1744	+
N#Cc1ccsc1NC(=O)CSc1nnc(-c2ccccc2)o1	.	.	.	.	-0.091	.	.	.	.
CCCCc1cc2c(c(NC(C)=O)n1)c(=O)oc1ccccc12	-0.1	-1	15*	8	-0.44	-0.12	14552*	1312	+
Cc1ccc(Cn2c(-n3nc(C)cc3C)nc3c2c(=O)[nH]c(=O)n3C)cc1	1.5	-6	3.5*	9	0.72	-0.0067	9484*	1480	i
O=C(NC1CCCC1)c1ccc(CSCc2ccccc2F)o1	.	.	.	.	0.083	.	.	.	.
CCCCN(C)C(=O)c1cn(CC)c2ccc(S(=O)(=O)N(C)C)cc2c1=O	-0.0042	-3	3*	-3	-0.48	-1	5816	1512	i
O=C1CCCC2=C1C(O)(C(F)(F)F)C(=O)N2Cc1ccccc1 (stereo not drawn)	-0.91	1	-0.17	10	-0.36	0.037	.	.	.
CC(=O)C[C@H]1c2cc(C(F)(F)F)ccc2S(=O)(=O)N1c1ccccc1	.	.	.	.	-0.55	.	.	.	.
COCCCNC(=O)c1ccc2c(c1)CCN2S(C)(=O)=O	.	.	.	.	-0.043	.	.	.	.
CC1(C)Cc2nc3sc4c(SCC(=O)NCc5ccccc5)ncnc4c3cc2CO1	.	.	.	.	0.59	.	.	.	.
CC1(C)Cc2c(sc3nc(SCC(=O)O)[nH]c(=O)c23)CO1	0.03	-6	-0.61	19	0.83	0.046	.	.	.
Nc1nc(N2CCCCC2)nc(N(c2ccccc2)c2ccccc2)n1	-0.16	-2	-0.38	-12	-0.93	-0.22	.	.	.
CCOC(=O)C1=C(N)n2c(s/c(=C\c3cccs3)c2=O)=C(C(=O)OCC)C1c1cccs1 (stereo not drawn)	-0.14	86*	4.6*	7	-0.31	-0.61	10396*	1664	+
O=C(Nc1cc(Cl)ccc1Cl)C1CC(=O)N(c2ccc(Br)cc2)C1 (stereo not drawn)	.	.	.	.	-0.52	.	.	.	.
CCOc1ccc(Nc2oc(-c3ccco3)nc2C#N)cc1	0.4	-1	4*	10	0.029	1.4	19668*	1436	+
N#Cc1ccccc1Cn1c(=O)n(CCC(=O)NCc2ccco2)c(=O)c2ccccc21	-0.026	4	0.5	7	.	-1.1	.	.	.
Cc1[nH]c(=O)[nH]c(=O)c1CSc1nnc(CCCCCNC(=O)OC(C)(C)C)o1	1.4	0	0.31	7	-0.06	-0.53	.	.	.
COC(=O)c1ccc(C(=O)OC)c(NC(=S)N2CCN(c3ccccc3)CC2)c1	.	.	.	.	0.34	.	.	.	.
SMILES	M1 agonist	Jurkat tox 60K	D1 mod	HEK293 NFkB inh	hDAT+cocaine	M1 antag	D1 PAM confirm	D1 ag no DA	Isoprot counter
O=C(OC1CCCCC1)c1ccc2c(c1)C1C=CCC1C(C(=O)O)N2 (stereo not drawn)	-1.1	6	.	7	.	-0.52	.	.	.
CCC(C)Sc1nc2c(c(=O)n1C)SC(C)C2 (stereo not drawn)	-0.02	7	3.9*	13	0.6	-1.1	8748*	1640	i
CCCCc1cc2c(c(NC(=O)CC)n1)c(=O)oc1ccccc12	0.078	0	6.6*	4	-0.18	-0.21	23508*	1676	+
COc1ccc(C2CC(c3cccc(OC)c3)n3nc(N)nc3N2)cc1 (stereo not drawn)	-0.091	1	-0.41	-4	-0.34	0.37	.	.	.
O=P(COCCOCP(=O)(c1ccccc1)c1ccccc1)(c1ccccc1)c1ccccc1	.	.	.	.	-0.94	.	.	.	.
c1ccc(N(c2ccccc2)c2nc(-n3ccnc3)nc(-n3ccnc3)n2)cc1	0.34	-6	5.7*	25	1.2	-0.21	18076*	1612	+
COc1ccc(S(=O)(=O)N(CCc2ccccc2)CC(=O)O)cc1C	.	.	.	.	0.32	.	.	.	.
Cc1ccccc1NC(=O)c1nc[nH]c1C(=O)NCc1ccccc1	-0.42	5	5.1*	18	-0.48	-0.29	14280*	1616	i
Cc1ccnc(NS(=O)(=O)c2ccc(NC(=O)C34CC5CC(CC(C5)C3)C4)cc2)n1	.	.	.	.	1.8	.	.	.	.
COc1ccc(Cc2nnc(NC(=O)c3c(-c4ccccc4)noc3C)s2)cc1	-0.34	-4	3.3*	5	2	-0.15	6196*	1588	i
COc1cccc(-c2csc3nnc(SCC(=O)c4ccc(NC(C)=O)cc4)n23)c1	-0.14	7	3*	3	-1.1	-0.61	9644*	1744	+
Cc1ccn2cc(CSc3ccccc3)nc2c1	.	.	.	.	1.5	.	.	.	.
CCCCCCC1C(C#N)=C(N)OC2=C1C(=O)CC(C)(C)C2 (stereo not drawn)	3.9	-3	3.7*	-2	0.23	0.6	12024*	1864	+
CSc1ccc(NC(=O)CC(C)=O)cc1	-0.0004	-9	0.072	4	0.34	1.2	.	.	.
CCCn1c(=N)c(C(=O)NC2CCCC2)cc2c(=O)n3cccc(C)c3nc21	.	.	.	.	1.6	.	.	.	.
Cn1c(=O)cc(OCC(=O)NCCCN2CCN(c3ccccc3F)CC2)c2ccccc21	0.0075	2	0.56	1	-0.42	-0.013	.	.	.
Cc1ccc2c(c1)-c1cc(C)nn1C(c1ccc3c(c1)OCO3)N2 (stereo not drawn)	-0.0046	-1	5.3*	-2	.	-1.7	12540*	1584	+
CCn1cc(C(=O)N2CCN(C(=O)c3ccco3)CC2)c2cc(OC)c(OC)cc2c1=O	0.019	2	-0.44	1	0.71	-2.1	.	.	.
CNc1nc(C)nc(-c2ccccc2O)n1	0.09	-4	9.1*	10	.	-0.27	23276*	1644	+
Cn1c(=O)[nH]c(=O)c2c1nc(N1CCCC1)n2CCCSc1nc2ccccc2o1	-0.99	.	5.3*	19	0.22	-0.037	17352*	2232	+

Bioassay records: PubChem, several laboratories
